These results are taken from ChEMBL document CHEMBL1122721, “Synthesis and antiarrhythmic activity of new 1-[1-[2-[3-(alkylamino)-2-hydroxypropoxy]phenyl]vinyl]-1 H-imidazoles and related compounds” (J Med Chem, 1984).

Series [1] is described as follows: Lethal dose in mice (LD50) (following i.v. dosing). As to conditions: mouse, in vivo, iv.
For series [2], the system named is Mus musculus. Nature of the series: Compound was evaluated for ventricular extrasystole activity, 3 min before aconitine infusion, at a dose of 10 mg/kg, intravenously administered in mice; S=significant antiarrhythmic effect. Format: functional, organism-based. On the set-up: dose 10 mg/kg. The settings on record: Heart. The essentials:
(§1)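 Aconitine arrhythmia model in pentobarbital-anesthetized male mice (20-35 g). Test compound was given iv 3 min or po 30 min before continuous tail-vein infusion of aconitine (0.685 µg/min). Lead II ECG recorded; onset times of ventricular extrasystole (VES) and ventricular tachycardia (VT) were measured.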

Series [3] has as its target Adrenergic receptor beta (Cavia porcellus). Briefly: Beta adrenergic receptor blocking activity measured by the inotropic effect was determined 1 hr after pretreament of the right atria in guinea pig.
For series [4] the target is unchanged. Briefly: Beta adrenergic receptor blocking activity measured by the chronotropic effect was determined 1 hr after pretreatment of the right atria in guinea pig.
For series [5], the species on record is Cavia porcellus. Briefly: Maximal follow rate showing the contractile frequencies of atria to electrical stimulation 10 min after incubation with right atria of guinea pig. The class given is functional. In a few lines: (§2)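 Isolated right atria driven by electrical stimulation (Dawes' method). Maximal follow rate, the highest contractile frequency the atria follow, measured as an index of refractory period 10 min after incubation with compound.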

In series [6] the test system is Mus musculus. Nature of the series: Compound was evaluated for ventricular tachycardia activity in intravenously administered mice, 3 min before aconitine infusion, at a dose of 10 mg/kg; S=significant antiarrhythmic effect. The class given is functional, organism-based. On the set-up: dose 10 mg/kg. As to conditions: Heart. In a few lines:
as §1

Series [7] is filed under the species Canis familiaris. Briefly: Duration of ischemic arrhythmias in dogs determined in minutes.
Series [8] concerns Canis familiaris. Nature of the series: Effect on ischemic arrhythmias was studied in dogs. 3 mg/kg was injected intravenously and percent sinus beats after compound administration, was reported. The class given is functional, Canis lupus familiaris. The settings on record: route intravenous. The essentials:
(§3)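 Conscious dogs with ischemic ventricular arrhythmias persisting for 24 h after a glass bead was inserted into a coronary artery. Compound was given iv or orally. Lead II ECG recorded continuously by telemetry. Percent sinus beats taken before and after dosing, plus duration of effect (min).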

Series [9] concerns Mus musculus. Nature of the series: Compound was evaluated for ventricular tachycardia activity in intravenously administered mice, 3 min before aconitine infusion, at a dose of 3 mg/kg; S=significant antiarrhythmic effect. The class given is functional, organism-based. Set-up: dose 3 mg/kg. The settings on record: Heart. In a few lines: as §1
The subject of series [10] is Mus musculus. Briefly: Compound was evaluated for ventricular extrasystole, 30 min before aconitine infusion, at a dose of 30 mg/kg, perorally administered in mice; S=significant antiarrhythmic effect. As to conditions: Heart. Set-up: dose 30 mg/kg. The class given is functional, organism-based. The essentials: as §1
Series [11] deals with Mus musculus. Nature of the series: Compound was evaluated for ventricular extrasystole activity, 3 min before aconitine infusion, at a dose of 3 mg/kg, intravenously administered in mice; S=significant antiarrhythmic effect. Set-up: dose 3 mg/kg. The class given is functional, organism-based. The settings on record: Heart. In a few lines: as §1
For series [12], the system named is Canis familiaris. Nature of the series: Effect on ischemic arrhythmias was studied in dogs. 3 mg/kg was injected intravenously and percent sinus beats before compound administration, was reported. The class given is functional, Canis lupus familiaris. The settings on record: route intravenous. In a few lines: as §3
The test system of series [13] is Mus musculus. Briefly: Compound was evaluated for ventricular tachycardia activity in perorally administered mice, 30 min before aconitine infusion, at a dose of 30 mg/kg; S=significant antiarrhythmic effect. The class given is functional, organism-based. On the set-up: dose 30 mg/kg. The settings on record: Heart. In a few lines: as §1
Series [14] deals with Mus musculus. Briefly: Compound was evaluated for ventricular extrasystole, 3 min before aconitine infusion, at a dose of 3 mg/kg, intravenously administered in mice; S=significant antiarrhythmic effect. The settings on record: Heart.
Series [15] relates to Mus musculus. Briefly: Compound was evaluated for ventricular tachycardia activity in perorally administered mice, 30 min before aconitine infusion, at a dose of 10 mg/kg; S=significant antiarrhythmic effect. The class given is functional, organism-based. On the set-up: dose 10 mg/kg. As to conditions: Heart. In a few lines:
as §1

Series [16] deals with Mus musculus. Briefly: Compound was evaluated for ventricular extrasystole, 30 min before aconitine infusion, at a dose of 10 mg/kg, perorally administered in mice; S=significant antiarrhythmic effect. Set-up: dose 10 mg/kg. As to conditions: Heart. Format: functional, organism-based. The essentials: as §1
Series [17] is filed under the species Cavia porcellus. Briefly: Effect on maximal follow rate showing the contractile frequencies of atria to electrical stimulation 10 min after incubating compound with right atria of guinea pig. The class given is functional. In a few lines:
as §2

Series [18] deals with Canis familiaris. Briefly: Effect on ischemic arrhythmias was studied in dogs, by glass bead method. 60 mg/kg was administered perorally and percent sinus beats after compound administration, was reported. The class given is functional, Canis lupus familiaris. The settings on record: route oral. The essentials:
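Conscious dogs; ventricular arrhythmias induced by inserting a glass bead into a coronary artery, with marked arrhythmias persisting for 24 h. Compound given orally. Lead II ECG recorded continuously by telemetry. Percent sinus beats measured before and after dosing, and duration of effect in min recorded.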

The test system of series [19] is Canis familiaris. Nature of the series: Effect on ischemic arrhythmias was studied in dogs, by glass bead method. 60 mg/kg was administered perorally and percent sinus beats before compound administration, was reported. The class given is functional, Canis lupus familiaris. The settings on record: route oral. In a few lines: as §3

As to `C=C(c1ccccc1OCC(O)CN(C)C)n1ccnc1` (stereo not given), the LD50 in series [1] stood at 45.4 mg/kg. Besides, the Activity entry in the series with Mus musculus [2] and with Mus musculus [6] was “Anti-arrhythmic” throughout. The results for the pA2 in series [3] and in [4] were 6.12 and 5.41, respectively. In addition, the Decrease in the series listed under Cavia porcellus [5] stood at 30.7%.

For `C=C(c1ccccc1OCC(O)CNC(C)C)n1cncn1` (stereo not given), in the series listed under Canis familiaris [7], the Duration was 15 min. The values for the Sinus beats in the series on Canis familiaris [8] and in the series on Canis familiaris [12] were 28.3% and 9.8%, respectively. The Activity entry in the series on Mus musculus [9], in the series on Mus musculus [10] and in the series with Mus musculus [11] was “Anti-arrhythmic” in each case. Besides, the pA2 is reported as 6.33 in [3] and 6.12 in series [4].

Take `C=C(c1cccc(C)c1OCC(O)CNC(C)(C)C)n1ccnc1` (stereo not given): in series [1], the LD50 amounted to 23.1 mg/kg. Also, the Activity result in the series on Mus musculus [9], in the series on Mus musculus [10], in the series on Mus musculus [11] and in the series with Mus musculus [13] was “Anti-arrhythmic” in each case. In addition, the pA2 in series [3] is 5.62; in series [4], 5.81. Also, the Decrease in the series filed under Cavia porcellus [5] is on record as 46.6%.

Take `C=C(c1ccc(Cl)c(Cl)c1OCC(O)CNC(C)C)n1ccnc1` (stereo not given): the Activity result in the series with Mus musculus [14] and with Mus musculus [9] was “Anti-arrhythmic” each time. In addition, the pA2 in series [3] is 4.9; in [4], 4.52.

As to `C=C(c1c(C)ccc(Cl)c1OCC(O)CNC(C)(C)C)n1ccnc1` (stereo not given), the Activity result with Mus musculus [15], with Mus musculus [16], with Mus musculus [9] and in the series on Mus musculus [11] was “Anti-arrhythmic” throughout. In the series listed under Canis familiaris [7], this compound displayed a Duration of 30 min. The Sinus beats worked out at 59.1% with Canis familiaris [8] and 11.7% in the series on Canis familiaris [12]. This compound came in with an LD50 in series [1] of 29.5 mg/kg. Also, the pA2 in [3] is 5.77; in series [4], 5.04. Further, the Decrease in the series filed under Cavia porcellus [5] was found to be 49.8%.

`C=C(c1c(Cl)ccc(Cl)c1OC[C@@H](O)CNC(C)C)n1ccnc1.Cl`: the Activity result with Mus musculus [15], with Mus musculus [16], with Mus musculus [2] and with Mus musculus [9] was “Anti-arrhythmic” throughout. This compound yielded a Decrease in the series filed under Cavia porcellus [17] of 40.3%. Also, the pA2 in series [3] is on record as 5.05; in [4] it was 5.08.

In series [1], `C=C(c1c(C)ccc(C)c1OCC(O)CNC(C)C)n1ccnc1` (stereo not given) gave an LD50 of 30.7 mg/kg. Further, the Activity result in the series with Mus musculus [9] and with Mus musculus [11] was “Anti-arrhythmic” in each case. Also, the pA2 in [3] is 6.43; in series [4] it was 6.23. Besides, in the series listed under Cavia porcellus [5], the Decrease is listed as 35.7%.

For the compound `C=C(c1ccccc1OCC(O)CNC(C)(C)C)n1cccn1` (stereo not given), the pA2 in series [3] was 8.01; in [4], 8.1. In addition, the Activity result in the series with Mus musculus [6] was “Anti-arrhythmic”.

Consider `C=C(c1c(Cl)ccc(Cl)c1OC[C@H](O)CNC(C)C)n1ccnc1.Cl`, for which the Activity entry in the series on Mus musculus [15], in the series on Mus musculus [9] and in the series on Mus musculus [11] was “Anti-arrhythmic” throughout. In addition, in the series filed under Cavia porcellus [17], the Decrease was determined as 39.5%. The pA2 is 5.19 in series [3] and 4.46 in series [4].

`CC(C)NCC(O)COc1cccc2ccccc12` (stereo not given) [PROPRANOLOL]: the results for the Sinus beats with Canis familiaris [18] and with Canis familiaris [19] were 51.6% and 12%, respectively. In the series filed under Cavia porcellus [17], the Decrease came out at 33.5%. The Activity entry in the series on Mus musculus [2], in the series on Mus musculus [10] and with Mus musculus [6] was “Anti-arrhythmic” each time.
